# Shown are actives, neighbours in structure and some others; about 3.1% of the full set was active somewhere.
# SENP8 block-1: SENP8 protease inhibition | purified SENP8, Z-RLRGG-aminoluciferin cleavage, luminescence | inhibition, % at 10 µM | actives 1.2% (n = 330,000) | AID 2540; in the data active means inhibition above about 50%
# SENP8 block-2: SENP8 (human) protease inhibition; Q96LD8; recombinant SENP8, Nedd8 substrate fluorescence; inhibition, % at 20 µM; actives 0.64% (n = 360,000); AID 602440; in the data active means inhibition mostly above about 40%, no sharp cut-off; inactive means mostly below about 27%
# Apaf1 inhib: human Apaf-1 inhibition; reconstituted apoptosome caspase-3 activity, DEVD-Rh110 fluorescence; O14727; inhibition, % at 20 µM; AID 489030; actives 0.71% (n = 330,000); active means inhibition of at least 40% at 20 µM;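 further: plate controls were DMSO wells for no effect and DEVD-CHO caspase inhibitor wells for full effect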
#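 Material: biochemical Apaf-1 apoptosome reconstitution. Medium: Hepes buffer, pH 7.5. Also added: cytochrome c activation, bis-DEVD rhodamine 110 substrate. Timing: 30 min compound preincubation, 50 min activation, room temperature. Measured by: rhodamine 110 fluorescence at Ex 480/Em 540 nm.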
# SENP7 inh: SENP7 protease inhibition | Q9BQF6 | recombinant SENP7, Z-RLRGG-aminoluciferin luminescence, 40 min | inhibition, % at 5 µM | actives 1.5% (n = 330,000) | AID 434973;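 active means inhibition above about 50% at the single test dose, limit read from the data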;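 further: plate controls were DMSO with enzyme for no effect and no enzyme buffer wells for full effect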
# UBC13 polyUb: blocks human UBC13 polyubiquitin chain formation | P61088 | TR-FRET | inhibition, % at 20 µM | actives 0.47% (n = 330,000) | AID 485273; in the data active means inhibition above about 45%, passing the limit was not always enough
# Target sequence (P61088 whole entry, looked up): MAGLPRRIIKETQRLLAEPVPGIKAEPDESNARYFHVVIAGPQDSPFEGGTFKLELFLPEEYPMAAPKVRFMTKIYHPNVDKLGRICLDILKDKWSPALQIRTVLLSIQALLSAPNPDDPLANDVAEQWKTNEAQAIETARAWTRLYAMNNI
# SENP6 inh: SENP6 protease inhibition; Q9GZR1; Recombinant SENP6 catalytic domain, aminoluciferin luminescence; inhibition, % at 10 µM; actives 1.8% (n = 330,000);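 active means inhibition above about 50% at the single tested dose, limit read from the data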;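 further: plate controls were DMSO wells with enzyme for no effect and DMSO wells lacking enzyme for full effect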
# Target sequence (Q9GZR1 628-1112 limits assumed): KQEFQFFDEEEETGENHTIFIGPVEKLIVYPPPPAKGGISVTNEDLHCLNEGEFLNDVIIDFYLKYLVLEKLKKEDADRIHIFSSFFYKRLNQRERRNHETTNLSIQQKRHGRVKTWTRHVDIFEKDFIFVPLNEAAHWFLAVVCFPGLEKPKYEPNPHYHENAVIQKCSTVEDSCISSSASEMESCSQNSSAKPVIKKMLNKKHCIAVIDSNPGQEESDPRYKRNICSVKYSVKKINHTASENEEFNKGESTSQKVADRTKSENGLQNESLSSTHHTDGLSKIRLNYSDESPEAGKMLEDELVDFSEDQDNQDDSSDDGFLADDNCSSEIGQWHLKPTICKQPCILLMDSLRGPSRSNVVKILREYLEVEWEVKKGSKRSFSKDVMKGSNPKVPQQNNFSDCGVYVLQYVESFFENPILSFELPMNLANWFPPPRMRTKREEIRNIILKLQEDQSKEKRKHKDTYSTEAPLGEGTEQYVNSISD
# An asterisk follows results filed as active; x = no result shown.
SMILES,SENP8 block-1,SENP8 block-2,Apaf1 inhib,SENP7 inh,UBC13 polyUb,SENP6 inh
CCC1=C(CC2NCCc3ccccc32)CC2c3cc(OC)c(OC)cc3CCN2C1 (stereo not drawn),x,-235,x,x,x,x
O=C(CSc1nnc(NC(=O)c2ccccc2Cl)s1)Nc1ccc2c(c1)oc1ccccc12,32,x,7,82*,-6,37
CCc1nc2ccc(C(=O)Nc3ccc4c(c3)OCO4)cc2nc1CC,51*,16,-7,50,0,13
CC1=C(C(=O)N(C)C)CC(CC(=O)NCc2cccc3ccccc23)C(=O)N1Cc1ccc(F)cc1 (stereo not drawn),x,19,x,x,x,x
CCOc1ccccc1NC(=O)C1CCCN1S(=O)(=O)c1ccc2c(c1)C(C)(C)C(=O)N2C (stereo not drawn),x,14,x,x,x,x
CCCCN(C)c1c(C)nc2ccc(C(=O)N(C)Cc3ccco3)cn12,x,-12,x,x,x,x
COc1cccc(NC(=O)c2cc(C(=O)Nc3cccc(OC)c3)n(C)n2)c1,-10,16,41*,-4,4,-8
Nc1n[nH]c(N)c1N=Nc1ccc(F)cc1,-5,41*,8,6,-6,15
CCCCN1C(=O)C(CC(=O)NCc2cccc3ccccc23)CC(C(=O)N2CCCCCC2)=C1C (stereo not drawn),x,0,x,x,x,x
O=C(Nc1ccc2c(c1)OCO2)c1n[nH]c(=O)c2ccccc12,38,20,-4,62*,3,67*
CC(=O)Nc1cc(OC(C)=O)c2nonc2c1OC(C)=O,70*,33,98*,92*,-39,82*
NC(=O)CC(NC(=O)c1ccccc1)c1ccc(NCc2ccc(F)c(F)c2)c([N+](=O)[O-])c1 (stereo not drawn),4,23,25,-3,-51,-13
CC(=O)NCc1nc2ccccc2n1Cc1ccccc1F,3,13,1,2,0,1
O=C(Nc1ccc(Br)cn1)c1ccc(Cl)s1,42,8,11,54*,2,61*
CCCCN1C(=O)C(CC(=O)NCCc2ccccn2)CC(C(=O)N2CCCCCC2)=C1C (stereo not drawn),x,13,x,x,x,x
Cc1ccc(C)c(C(O)c2ncc(-c3ccc(Cl)cc3)[nH]2)c1 (stereo not drawn),x,9,x,x,x,x
Oc1ccc(N=Cc2ccc(O)c(O)c2)cc1,23,62*,75*,8,-30,39
CCOC(=O)/C=C(\C)Sc1cc(O)c2ccccc2c1O,x,48*,x,x,x,x
CCOC(=O)/C(N=Nc1ccc(F)cc1)=C(/O)c1ccc([N+](=O)[O-])cc1,5,43*,2,9,-8,-1
C[C@@H]1CCCCO[C@@H](CN(C)S(=O)(=O)c2ccc(Cl)cc2)[C@@H](C)CN([C@H](C)CO)C(=O)c2cc(N(C)C)ccc2O1,x,-7,x,x,x,x
COc1ccccc1-c1cnc(C(O)c2cccc(F)c2)[nH]1 (stereo not drawn),x,6,x,x,x,x
N#Cc1cc(Cl)c(N2CCOCC2)cc1C#N,-2,13,-2,1,2,-15
COC(=O)/C=c1/sc2nc3ccccc3n2c1=O,-20,40,-1,3,-2,-17
O=C(Nc1cccc2cccnc12)c1ccc2c(c1)OCCO2,9,-3,12,32,-8,49
COc1ccc(-c2coc3c(CN4CCCCC4)c(O)c(CN4CCCCC4)c(O)c3c2=O)cc1,-9,x,42*,-9,35,-31
SMILES,SENP8 block-1,SENP8 block-2,Apaf1 inhib,SENP7 inh,UBC13 polyUb,SENP6 inh
CCN(CC)S(=O)(=O)c1cc([N+](=O)[O-])ccc1N=Nc1c(O)[nH]c2ccccc12,x,43*,x,x,x,x
CC1(C)OC(c2ccccc2)=C/C(=C/C=C2C(=O)c3ccccc3C2=O)O1,8,59*,9,3,-153,-15
C#CCOCCOCCOCCNc1nc(N2CCN(C(=O)C(Cc3cc4ccccc4[nH]3)n3cc(C(N)C(C)CC)nn3)CC2)nc(N2CCN(C(=O)C(Cc3cc4ccccc4[nH]3)n3cc(C(N)C(C)CC)nn3)CC2)n1 (stereo not drawn),-17,-1,37,3,94*,-16
Cc1ccccc1NC(=O)C(=O)Nc1ccccc1C,9,11,2,80*,-2,30
COC(=O)[C@]12CCCCC=C1N(CCC1=CCCCC1)C(=O)[C@H](CC(=O)N1CCCC1)C2,x,8,x,x,x,x
CCNC(=O)C1CCCN(C(=O)c2ccc(OC)c(OC)c2)CC1 (stereo not drawn),x,-1,x,x,x,x
NC(COCc1ccccc1)c1csc(Nc2ccc(C(=O)NCCO)cc2)n1 (stereo not drawn),x,-338,x,x,x,x
CCOc1ccc(C(=O)Nc2cccc([N+](=O)[O-])c2)cc1Br,-1,15,-8,56*,2,8
Cn1ccc2c(-c3ccc(C(=O)O)cc3)cc3c(c21)C1CCC3O1 (stereo not drawn),x,-355,x,x,x,x
C#CCOCCOCCOCCNc1nc(N2CCN(C(=O)CCCCCCCCCCNC(=O)[C@H](CCCCN)n3cc(CCO)nn3)CC2)nc(N2CCN(C(=O)CCCCCCCCCCNC(=O)[C@H](CCCCN)n3cc(C[C@@H](C)CC)nn3)CC2)n1,-19,x,68*,5,130*,-32
Cc1cc(=O)n2[nH]c(N)c(N=Nc3ccccc3F)c2n1,85*,32,-1,86*,-36,94*
CC1(c2nnnn2C2CCCC2)CCC(=O)N1c1ccc2c(c1)OCCO2 (stereo not drawn),x,22,x,x,x,x
Cc1cc(C)n2nc(SCC(=O)NC3(C#N)CCCCC3)nc2n1,x,12,x,x,x,x
CNC(=O)/C(C#N)=C/c1ccc(-c2nc3ccccc3s2)o1,-2,-422,-22,64*,-2,-3
Cn1nccc1C(=O)N/N=C/c1cccnc1,61*,15,-8,9,2,-13
Cc1ccc2nc(-c3cccc(Br)c3)c(Cc3ccccc3C(F)(F)F)n2c1,x,-148,x,x,x,x
COC(=O)C1=C(C)N(CC2CC2)C(=NCc2cc(OC)c(OC)c(OC)c2)N[C@H]1c1ccccc1,5,10,-4,2,4,15
Cn1ncc(Cl)c1C(=O)Nc1nc2ccc(Cl)cc2s1,-5,-56,-12,98*,15,98*
CCS(=O)(=O)C1=NN2C(=N)/C(=C\c3ccc(OC(=O)c4ccco4)c(OC)c3)C(=O)N=C2S1,53*,-30,-3,-1,-25,4
O=C(O)c1cccc(NC(=O)c2ccc3c(c2)C(=O)N(Cc2ccco2)C3=O)c1,84*,8,16,88*,-3,89*
COc1ccc(C#Cc2cccc(-c3nc(C(=O)NCc4ccc(Oc5ccccc5)cc4)cc4c3[C@@H](CCO)N(S(=O)C(C)(C)C)C4)c2)cc1OC (stereo partly drawn),x,-55,x,x,x,x
COCCNc1nc(NCc2cc(-c3ccc(OC)cc3)no2)c2sccc2n1,x,-24,x,x,x,x
O=C(Nc1cccc(F)c1)c1ccc2c(c1)OCO2,71*,26,-3,90*,4,86*
CN1/C(=C/c2cc[n+](C)c3ccccc23)C=Cc2ccccc21,x,58*,x,x,x,x
CCN(CC)C(=O)C1=C(C)N(CCCOC)C(=O)C(CC(=O)NC2CC2)C1 (stereo not drawn),x,-6,x,x,x,x
Cc1ccc(-c2nnc(/C=C/c3ccccc3)o2)cc1,42,-391,19,-2,-8,76*
CC1CCCCC1=NNC(=O)c1ccccc1 (stereo not drawn),x,6,x,x,x,x
COc1ccc2c(=O)c3c(=O)n(Cc4ccco4)c(-c4ccco4)nc3oc2c1,-6,-39,14,-1,-2,-22
CCCCNC(=O)C1C(c2ccc(OC)cc2)=Nc2ccccc2N1C(=O)c1ccncc1 (stereo not drawn),x,-26,x,x,x,x

# Compound activity: PubChem, Sanford-Burnham Center for Chemical Genomics
